Data taken from ChEMBL document CHEMBL1132222, “Lamellarin alpha 20-sulfate, an inhibitor of HIV-1 integrase active against HIV-1 virus in cell culture” (J Med Chem, 1999).
Values joined by “and” are separate entries in the source; they are usually repeats but may differ in a detail not shown here. Equal entries are not always repeated. Active and inactive are the calls of the source. The calls are words filed in the database; no cut-off is given here.

Assays:
[1] = The compound was tested for toxicity using MTT cytotoxicity assay in Hela cell culture, activity expressed as LD50 value.; format: cell-based; settings: human, HeLa cells; read-out: LD50 (the source's name)
Procedure, shortened: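 HeLa cells in culture exposed to a range of compound concentrations; viability read out with MTT dye; LD50 derived from the concentration series.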

[2] = target: Human immunodeficiency virus type 1 integrase (Human immunodeficiency virus 1, UniProt Q7ZJM1); assay: Inhibitory activity against integrase as yield of terminal cleavage products
Procedure, shortened: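 Purified HIV-1 integrase incubated with an end-labeled substrate oligonucleotide across a compound titration. Products separated by electrophoresis and visualized by autoradiography; terminal cleavage product quantitated relative to positive control without inhibitor.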

[3] = tested on: Molluscum contagiosum virus; assay: The relaxation activity of MCV topoisomerase was assayed at 500 electrophoresis; No Inhibition; format: functional, organism-based
Procedure, shortened: (§1)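 Type 1B topoisomerase of molluscum contagiosum virus; relaxation of supercoiled plasmid DNA monitored by mobility shift on agarose gel electrophoresis.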

[4] = tested on: Molluscum contagiosum virus; assay: The relaxation activity of MCV topoisomerase was assayed at 100 electrophoresis; No Inhibition; format: functional, organism-based
Procedure, shortened: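 Counterscreen against the type 1B topoisomerase of molluscum contagiosum virus (MCV). Relaxation of supercoiled plasmid DNA was followed by the change in its mobility on agarose gel electrophoresis, with compound present.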

[5] = tested on: Molluscum contagiosum virus; assay: The relaxation activity of MCV topoisomerase was assayed at 170 electrophoresis; No Inhibition; format: functional, organism-based; procedure, shortened: as §1
[6] = tested on: Human immunodeficiency virus 1; assay: The compound was tested in vitro for inhibition of PIC (preintegrated complexes) from HIV-1 infected cells; format: functional
Procedure, shortened: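 Preintegration complexes isolated from HIV-1-infected cells used as integration source; mixed with naked DNA target and incubated 37 °C for 1 h in presence of compound.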

Human immunodeficiency virus type 1 integrase, sequence (Q7ZJM1 whole entry): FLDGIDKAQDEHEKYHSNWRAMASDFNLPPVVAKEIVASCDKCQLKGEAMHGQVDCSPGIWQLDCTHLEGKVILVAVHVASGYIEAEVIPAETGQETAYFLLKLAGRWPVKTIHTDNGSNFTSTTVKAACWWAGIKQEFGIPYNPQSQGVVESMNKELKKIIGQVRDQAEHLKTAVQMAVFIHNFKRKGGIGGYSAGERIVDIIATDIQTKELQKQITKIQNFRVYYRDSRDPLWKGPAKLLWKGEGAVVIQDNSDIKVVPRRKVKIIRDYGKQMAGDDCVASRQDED

| SMILES | CC50 [1] | IC50 [2] | inhibition [3] | inhibition [4] | inhibition [5] | IC50 [6] |
| --- | --- | --- | --- | --- | --- | --- |
| COc1ccc(-c2c3n(c4c(=O)oc5cc(OS(=O)(=O)O)c(OC)cc5c24)C(O)Cc2c-3cc(OC)c(OC)c2OC)cc1O (centres undefined) | 130 µM | 73 µM and 51 µM | inactive | – | – | – |
| COc1ccc(-c2c3n(c4c(=O)oc5cc(O)c(OC)cc5c24)CCc2c-3cc(OC)c(OC)c2OC)cc1O | 27 µM | 27 µM and 24 µM | – | inactive | – | – |
| COc1ccc(-c2c3n(c4c(=O)oc5cc(OS(=O)(=O)O)c(OC)cc5c24)CCc2cc(OC)c(OC)cc2-3)cc1O | 145 µM | 34 µM and 25 µM | inactive | – | – | – |
| COc1ccc(-c2c3c4cc(OC)c(O)cc4oc(=O)c3n3ccc4c(OC)c(OC)c(OC)cc4c23)cc1O | 28 µM | 19 µM and 14 µM | – | – | inactive | – |
| COc1ccc(-c2c3c4cc(OC)c(OS(=O)(=O)O)cc4oc(=O)c3n3ccc4cc(OC)c(OC)cc4c23)cc1O | 274 µM | 16 µM and 22 µM | – | – | inactive | 88 µM |
| COc1ccc(-c2c3c4cc(OC)c(O)cc4oc(=O)c3n3ccc4cc(O)c(OC)cc4c23)cc1O | 5 µM | 18 µM and 19 µM | – | inactive | – | – |
